ChEMBL document CHEMBL1955792, “Potent norovirus inhibitors based on the acyclic sulfamide scaffold” (Bioorg Med Chem, 2012)
Activity calls are given as the source filed them. The calls are words filed in the database; no cut-off is given here.

How the values were obtained:
Norovirus [1] = experiment: Antiviral activity against Norovirus infected in HG23 cells assessed as inhibition of viral replication at 24 hrs by qRT-PCR analysis; format: functional; conditions: read-out: ED50 (the source's name)
Procedure, shortened: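 Norwalk virus replicon-bearing HG23 cells were treated with compound, and NV genome levels were quantified by qRT-PCR at 24 h post-treatment. ED50 was derived from the reduction in genome levels. Values are the average of two independent experiments ± standard deviation.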

[2] = Cytotoxicity against human HG23 cells at 48 hrs; format: cell-based; conditions: for CC50: hg23, 48 h, 48 h, read-out: TD50 (the source's name); for CC50 at 48 h: HG23 cells, read-out: TD50
Procedure, shortened: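 Norwalk virus replicon-harboring HG23 cells were treated with compound for 48 h, then assayed with a commercial cell cytotoxicity kit. The median toxic dose (TD50) was calculated from this read-out. Values are the average of two independent experiments ± standard deviation.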

[3] = Therapeutic index, ratio of TD50 for human HG23 cells to ED50 for Norovirus infected in HG23 cells; format: cell-based; conditions: for Ratio TD50/ED50: hg23; for selectivity ratio: HG23 cells, read-out: Ratio TD50/ED50
Procedure, shortened: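 TD50 in HG23 replicon cells was measured with a cell cytotoxicity assay kit after 48 h of treatment. […] The index is TD50 divided by ED50.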

Norovirus [4] = experiment: Inhibition of Norovirus 3C protease

SMILES	EC50 (Norovirus [1]; Norovirus, HG23, 24 h) [µM]	inhibition (Norovirus [4])	further results
O=C(O)CCCCN1CCN(Cc2cccc(Oc3ccccc3)c2)S1(=O)=O	6.1	–	–
CN(CC(=O)NCCN1CCOCC1)S(=O)(=O)NCc1cccc(Oc2ccccc2)c1.Cl	–	–	CC50 [2]: 235 µM; Ratio TD50/ED50 [3]: 24; EC50 (Norovirus [1]): 10.1 µM
CCCC(NS(=O)(=O)NCc1cccc(Oc2ccccc2)c1)C(=O)NCCN1CCOCC1 (racemic)	> 10	inactive	–
O=C(O)C1CCN(C(=O)CNS(=O)(=O)NCc2cccc(Oc3ccccc3)c2)CC1	> 10	inactive	–
O=C(CNS(=O)(=O)NCc1cccc(Oc2ccccc2)c1)NCCN1CCOCC1 [listing 1 of 3 here]	–	–	CC50 [2]: 330 µM; selectivity ratio [3]: 65; EC50 (Norovirus [1]): 5.1 µM
O=C(CN(Cc1ccccc1)S(=O)(=O)NCc1cccc(Oc2ccccc2)c1)NCCN1CCOCC1 [listing 1 of 3 here]	–	inactive	–
COC(=O)C1CCN(C(=O)CNS(=O)(=O)NCc2cccc(Oc3ccccc3)c2)CC1	> 10	inactive	–
CSCCC(NS(=O)(=O)NCc1cccc(Oc2ccccc2)c1)C(=O)NCCN1CCOCC1 (racemic; 7d)	–	inactive	–
O=C(CNS(=O)(=O)NCc1cccc(Oc2ccccc2)c1)N1CCN(Cc2ccccc2)CC1 [listing 1 of 2 here]	5.5	–	CC50 at 48 h [2]: 145 µM; selectivity ratio [3]: 26
CN(CC(=O)NCCN1CCOCC1)S(=O)(=O)NCc1cccc(Oc2ccccc2)c1 [listing 1 of 2 here]	5.2	–	CC50 at 48 h [2]: 320 µM; Ratio TD50/ED50 [3]: 63
COC(=O)CNS(=O)(=O)NCc1cccc(Oc2ccccc2)c1	> 10	inactive	–
CC(NS(=O)(=O)NCc1cccc(Oc2ccccc2)c1)C(=O)NCCN1CCOCC1 (racemic; 6b) [listing 1 of 2 here]	> 10	–	–
O=C(CN(Cc1ccccc1)S(=O)(=O)NCc1cccc(Oc2ccccc2)c1)NCCN1CCOCC1 [listing 2 of 3 here]	3.8	–	CC50 at 48 h [2]: 45 µM
O=C(CNS(=O)(=O)NCc1cccc(Oc2ccccc2)c1)NCCc1ccccc1	> 10	inactive	–
CSCCC(NS(=O)(=O)NCc1cccc(Oc2ccccc2)c1)C(=O)NCCN1CCOCC1.Cl (racemic; 7d)	–	–	CC50 [2]: 230 µM; Ratio TD50/ED50 [3]: 54
O=C(CNS(=O)(=O)NCc1cccc(Oc2ccccc2)c1)NCc1ccco1	> 10	inactive	–

SMILES	EC50 (Norovirus [1]; Norovirus, HG23, 24 h) [µM]	inhibition (Norovirus [4])	further results
CCOC(=O)N1CCN(C(=O)CNS(=O)(=O)NCc2cccc(Oc3ccccc3)c2)CC1	8.2	inactive	CC50 at 48 h [2]: 130 µM
CSCCC(NS(=O)(=O)NCc1cccc(Oc2ccccc2)c1)C(=O)NCCN1CCOCC1 (racemic; 6d) [listing 1 of 2 here]	–	inactive	–
O=C(CNS(=O)(=O)NCc1cccc(Oc2ccccc2)c1)NCCN1CCOCC1 [listing 2 of 3 here]	8.5	–	CC50 at 48 h [2]: 165 µM
Cl.O=C(CNS(=O)(=O)NCc1cccc(Oc2ccccc2)c1)N1CCN(Cc2ccccc2)CC1	–	–	CC50 [2]: 120 µM; Ratio TD50/ED50 [3]: 21; EC50 (Norovirus [1]): 5.7 µM
CN(CC(=O)NCCN1CCOCC1)S(=O)(=O)NCc1cccc(Oc2ccccc2)c1 [listing 2 of 2 here]	–	inactive	–
O=C(CNS(=O)(=O)NCc1cccc(Oc2ccccc2)c1)NCc1ccccc1	8.1	inactive	CC50 at 48 h [2]: 47 µM
COC(=O)C1CCC(NC(=O)CNS(=O)(=O)NCc2cccc(Oc3ccccc3)c2)CC1 (configuration not stated)	> 10	inactive	CC50 at 48 h [2]: 75 µM
O=C(CNS(=O)(=O)NCc1cccc(Oc2ccccc2)c1)NC1CCC(C(=O)O)CC1 (configuration not stated)	> 10	inactive	–
CSCCC(NS(=O)(=O)NCc1cccc(Oc2ccccc2)c1)C(=O)NCCN1CCOCC1 (racemic; 6d) [listing 2 of 2 here]	4.5	–	CC50 at 48 h [2]: 124 µM; selectivity ratio [3]: > 27
O=C(CNS(=O)(=O)NCc1cccc(Oc2ccccc2)c1)NCCN1CCOCC1 [listing 3 of 3 here]	–	inactive	–
O=C(CNS(=O)(=O)NCc1cccc(Oc2ccccc2)c1)N1CCN(Cc2ccccc2)CC1 [listing 2 of 2 here]	–	inactive	–
CC(NS(=O)(=O)NCc1cccc(Oc2ccccc2)c1)C(=O)NCCN1CCOCC1 (racemic; 7b)	–	inactive	–
CC(NS(=O)(=O)NCc1cccc(Oc2ccccc2)c1)C(=O)NCCN1CCOCC1 (racemic; 6b) [listing 2 of 2 here]	–	inactive	–
O=S1(=O)N(CCN2CCOCC2)CCN1Cc1cccc(Oc2ccccc2)c1	4.2	–	CC50 at 48 h [2]: 51 µM
O=S1(=O)NCCN1Cc1cccc(Oc2ccccc2)c1	4.1	–	–
O=C(CN(Cc1ccccc1)S(=O)(=O)NCc1cccc(Oc2ccccc2)c1)NCCN1CCOCC1 [listing 3 of 3 here]	–	–	CC50 [2]: 55 µM; EC50 (Norovirus [1]): 3.9 µM
